# The source made the active and inactive calls. No cut-off for these calls is given here.
# Tested on: T1, Androgen receptor (Homo sapiens), P10275 [W742C]
# T1 sequence (whole entry): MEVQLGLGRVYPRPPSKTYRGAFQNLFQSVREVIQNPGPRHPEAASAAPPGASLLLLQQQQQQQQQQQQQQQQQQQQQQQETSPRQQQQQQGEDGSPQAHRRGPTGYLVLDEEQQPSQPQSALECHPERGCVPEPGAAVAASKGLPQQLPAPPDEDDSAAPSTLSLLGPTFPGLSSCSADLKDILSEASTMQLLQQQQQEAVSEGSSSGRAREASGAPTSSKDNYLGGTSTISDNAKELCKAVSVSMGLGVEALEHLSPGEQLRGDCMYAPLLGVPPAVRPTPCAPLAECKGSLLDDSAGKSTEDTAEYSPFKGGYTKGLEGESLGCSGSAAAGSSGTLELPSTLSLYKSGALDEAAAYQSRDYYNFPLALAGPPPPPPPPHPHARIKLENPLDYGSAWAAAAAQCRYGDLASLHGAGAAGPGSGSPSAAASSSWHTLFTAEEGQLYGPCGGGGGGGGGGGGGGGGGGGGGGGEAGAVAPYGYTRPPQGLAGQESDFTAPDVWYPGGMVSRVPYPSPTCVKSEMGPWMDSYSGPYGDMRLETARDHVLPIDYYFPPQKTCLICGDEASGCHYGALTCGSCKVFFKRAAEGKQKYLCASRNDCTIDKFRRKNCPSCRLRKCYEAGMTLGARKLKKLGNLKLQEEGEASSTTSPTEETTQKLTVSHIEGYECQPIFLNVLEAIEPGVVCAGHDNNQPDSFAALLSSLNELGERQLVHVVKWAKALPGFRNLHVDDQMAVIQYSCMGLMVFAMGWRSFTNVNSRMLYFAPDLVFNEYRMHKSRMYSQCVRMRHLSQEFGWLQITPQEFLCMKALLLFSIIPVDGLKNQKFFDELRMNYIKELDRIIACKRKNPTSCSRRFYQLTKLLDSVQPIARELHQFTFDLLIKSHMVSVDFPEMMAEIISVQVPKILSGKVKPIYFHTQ
# Experiment: Activity in human PC3 cells expressing androgen receptor W741C mutant assessed as ARE-dependent transactivation at 0.1 uM after 24 hrs by luciferase reporter gene assay in absence of DHT
# Format: cell-based
# Details: PC-3
# Procedure, shortened: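 PC-3 cells, which lack endogenous AR, transiently transfected with plasmids expressing human AR (WT, T877A, W741C or H874Y) plus an ARE-driven MMTV-luc reporter. Cells were treated with or without 0.1 nM DHT. Firefly luciferase was standardized to a Renilla control and normalized to the 0.1 nM DHT signal. Mean ± sd.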
structure (smiles),measurement,value
COc1cc(/C=C(\C(=O)/C=C/C2=C(C)CCCC2(C)C)C(=O)/C=C/c2ccc(O)c(OC)c2)ccc1O,Activity,inactive

# — ChEMBL document CHEMBL1153534, “Design and synthesis of androgen receptor antagonists with bulky side chains for overcoming antiandrogen resistance” (J Med Chem, 2009)
